Results on 20 molecules are retold here after ChEMBL document CHEMBL5620421, “2,6-Disubstituted 7-(naphthalen-2-ylmethyl)-7H-purines as a new class of potent antitubercular agents inhibiting DprE1” (Eur J Med Chem, 2023).

Assay type in all cases: functional
Test [1] has as its system Mycobacterium kansasii. Description: Antitubercular activity against Mycobacterium kansasii CNCTC My 235/80 assessed as inhibition of bacterial growth measured after 21 days of incubation by Sulas semisynthetic medium based assay. Particulars: CNCTC My 235/80, 504 h, time 21 day. The method, boiled down: (§1)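 Micromethod in Sula's semisynthetic medium. MIC is the lowest concentration inhibiting >99% of the mycobacterial population. Isoniazid was the standard.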

For test [2], the system named is Mycobacterium tuberculosis. Description: Antitubercular activity against Mycobacterium tuberculosis CNCTC My 331/88 (H37Rv) assessed as inhibition of bacterial growth measured after 14 days of incubation by Sulas semisynthetic medium based assay. The settings on record: 336 h, time 14 day. The gist of the method: (§2)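 Micromethod MIC in Sula's semisynthetic medium. MIC is the lowest concentration inhibiting >99% of the mycobacterial population. Isoniazid was the standard drug.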

Test [3] has as its system Mycobacterium kansasii. Description: Antitubercular activity against Mycobacterium kansasii CNCTC My 235/80 assessed as inhibition of bacterial growth measured after 14 days of incubation by Sulas semisynthetic medium based assay. Particulars: CNCTC My 235/80, 336 h, time 14 day. The gist of the method:
as §1

Test [4] deals with Mycobacterium avium. Description: Antitubercular activity against Mycobacterium avium CNCTC My 330/88 assessed as inhibition of bacterial growth measured after 21 days of incubation by Sulas semisynthetic medium based assay. Particulars: CNCTC My 330/88, 504 h, time 21 day. The gist of the method: (§3)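 M. avium was tested by the micromethod in Sula's semisynthetic medium. Compounds in DMSO at 1000 to 0.5 μmol/L. Incubation at 37 °C, read at 14 and 21 days. MIC is the lowest concentration giving >99% growth inhibition.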

Test [5] concerns Mycobacterium tuberculosis. Description: Antitubercular activity against Mycobacterium tuberculosis CNCTC My 331/88 (H37Rv) assessed as inhibition of bacterial growth measured after 21 days of incubation by Sulas semisynthetic medium based assay. Particulars: 504 h, time 21 day. The gist of the method:
as §2

Test [6] has as its system Mycobacterium kansasii. Description: Antitubercular activity against Mycobacterium kansasii CNCTC My 235/80 assessed as inhibition of bacterial growth measured after 7 days of incubation by Sulas semisynthetic medium based assay. Particulars: CNCTC My 235/80, 168 h, time 7 day. The gist of the method:
as §1

Test [7] concerns Mycobacterium avium. Description: Antitubercular activity against Mycobacterium avium CNCTC My 330/88 assessed as inhibition of bacterial growth measured after 14 days of incubation by Sulas semisynthetic medium based assay. The settings on record: CNCTC My 330/88, 336 h, time 14 day. The gist of the method:
as §3

The structures appear in SMILES notation. ≈ marks a conversion by molar mass, not a printed value. Where only a bound is given, the exact number is not on record here.

Regarding `O=c1[nH]c(NCCO)nc2ncn(Cc3ccc4ccccc4c3)c12`, the MIC99 (in the test on Mycobacterium kansasii [1]; in test [2]; in the test with Mycobacterium kansasii [3]; in the test with Mycobacterium avium [4]; in test [5]; with Mycobacterium kansasii [6]) was over 500 µM in each case. Also, the MIC99 (usually the lowest concentration that inhibits either 99% of growth or 99% of the strains tested, depending on the study) in the test with Mycobacterium avium [7] was over 500 µM.
Regarding `O=c1[nH]c(N2CCOCC2)nc2ncn(Cc3ccc(Cl)cc3)c12`, the MIC99 in the test with Mycobacterium kansasii [1] is over 500 µM; in test [2], over 500 µM; in the test on Mycobacterium kansasii [3], 250 µM (≈ 86.4 µg/mL); with Mycobacterium avium [4], over 500 µM; in test [5], over 500 µM; with Mycobacterium kansasii [6], 125 µM (≈ 43.2 µg/mL). Besides, the MIC99 in the test with Mycobacterium avium [7] is over 500 µM.
In the case of `CN(C)c1nc2ncn(Cc3ccc4ccccc4c3)c2c(=O)[nH]1`, the MIC99 (in the test with Mycobacterium kansasii [1]; in test [2]; in the test with Mycobacterium kansasii [3]; with Mycobacterium avium [4]; in test [5]; in the test with Mycobacterium kansasii [6]) was over 500 µM throughout. For the same molecule, the MIC99 in the test with Mycobacterium avium [7] was over 500 µM.
On to `O=c1[nH]c(N2CCOCC2)nc2c1ncn2Cc1ccccc1`, for which the MIC99 (in the test on Mycobacterium kansasii [1]; in test [2]; in the test on Mycobacterium kansasii [3]; in the test on Mycobacterium avium [4]; in test [5]; with Mycobacterium kansasii [6]) was over 500 µM each time. In addition, the MIC99 in the test on Mycobacterium avium [7] is over 500 µM.
As to `c1ccc2cc(Cn3cnc4nc(N5CCOCC5)nc(NCc5ccncc5)c43)ccc2c1`, the MIC99 in the test with Mycobacterium kansasii [1] turned out to be 64 µM (≈ 28.9 µg/mL); in test [2], 8 µM (≈ 3.61 µg/mL); in the test with Mycobacterium kansasii [3], 64 µM (≈ 28.9 µg/mL); in the test on Mycobacterium avium [4], 500 µM (≈ 226 µg/mL); in test [5], 8 µM (≈ 3.61 µg/mL); with Mycobacterium kansasii [6], 64 µM (≈ 28.9 µg/mL). Further, the MIC99 with Mycobacterium avium [7] is 250 µM (≈ 113 µg/mL).
For `S=c1[nH]cnc2ncn(Cc3ccc4ccccc4c3)c12`, the MIC99 (with Mycobacterium kansasii [1]; in test [2]; with Mycobacterium kansasii [3]; in the test on Mycobacterium avium [4]; in test [5]; in the test on Mycobacterium kansasii [6]) was over 500 µM in each case. Moreover, the MIC99 in the test with Mycobacterium avium [7] was over 500 µM.
On to `O=c1[nH]cnc2ncn(Cc3ccc4ccccc4c3)c12`, for which the MIC99 in the test on Mycobacterium kansasii [1] was over 500 µM; in test [2] it was over 500 µM; in the test with Mycobacterium kansasii [3], over 500 µM; in the test on Mycobacterium avium [4], over 500 µM; in test [5] it was over 500 µM; with Mycobacterium kansasii [6], 125 µM (≈ 34.5 µg/mL). The MIC99 in the test with Mycobacterium avium [7] was over 500 µM.
In the case of `S=c1[nH]c(=S)c2c(ncn2Cc2ccc3ccccc3c2)[nH]1`, the MIC99 (in the test on Mycobacterium kansasii [1]; in test [2]; with Mycobacterium kansasii [3]; in the test on Mycobacterium avium [4]; in test [5]; with Mycobacterium kansasii [6]) was over 500 µM in each case. In addition, in the test on Mycobacterium avium [7], the MIC99 is over 500 µM.
For the molecule `CC(C)c1ccc(Cn2cnc3c(=O)[nH]c(N4CCOCC4)nc32)cc1`, the MIC99 was over 250 µM in the test on Mycobacterium kansasii [1]; 125 µM (≈ 44.2 µg/mL) in test [2]; over 250 µM with Mycobacterium kansasii [3]; over 250 µM in the test on Mycobacterium avium [4]; over 250 µM in test [5]; over 250 µM in the test on Mycobacterium kansasii [6]. In addition, in the test with Mycobacterium avium [7], the MIC99 is over 250 µM.
For `COCCNc1nc2ncn(Cc3ccc4ccccc4c3)c2c(=O)[nH]1`, the MIC99 (with Mycobacterium kansasii [1]; in test [2]; in the test on Mycobacterium kansasii [3]; with Mycobacterium avium [4]; in test [5]; with Mycobacterium kansasii [6]) was over 500 µM throughout. Moreover, the MIC99 in the test on Mycobacterium avium [7] was over 500 µM.
Turning to `CN(C)CCNc1nc(N2CCOCC2)nc2ncn(Cc3ccc4ccccc4c3)c12`, the MIC99 is 125 µM (≈ 53.9 µg/mL) in the test on Mycobacterium kansasii [1]; 32 µM (≈ 13.8 µg/mL) in test [2]; 125 µM (≈ 53.9 µg/mL) in the test on Mycobacterium kansasii [3]; 500 µM (≈ 216 µg/mL) in the test on Mycobacterium avium [4]; 64 µM (≈ 27.6 µg/mL) in test [5]; 64 µM (≈ 27.6 µg/mL) in the test on Mycobacterium kansasii [6]. The MIC99 in the test on Mycobacterium avium [7] was determined as 500 µM (≈ 216 µg/mL).
Consider `O=c1[nH]c(N2CCOCC2)nc2c1ncn2Cc1ccc(Cl)c(Cl)c1`, for which the MIC99 (with Mycobacterium kansasii [1]; in test [2]; in the test with Mycobacterium kansasii [3]; in the test on Mycobacterium avium [4]; in test [5]; with Mycobacterium kansasii [6]) was over 250 µM throughout. In the test on Mycobacterium avium [7], the MIC99 is over 250 µM.
In the case of `O=c1[nH]c(NC2CCC2)nc2ncn(Cc3ccc4ccccc4c3)c12`, the MIC99 (with Mycobacterium kansasii [1]; in test [2]; with Mycobacterium kansasii [3]; with Mycobacterium avium [4]; in test [5]; in the test on Mycobacterium kansasii [6]) was over 500 µM in each case. Also, the MIC99 with Mycobacterium avium [7] was over 500 µM.
Take `CN1CCN(c2nc3ncn(Cc4ccc5ccccc5c4)c3c(=O)[nH]2)CC1`: the MIC99 with Mycobacterium kansasii [1] was 500 µM (≈ 187 µg/mL); in test [2], 250 µM (≈ 93.6 µg/mL); with Mycobacterium kansasii [3] it was 500 µM (≈ 187 µg/mL); with Mycobacterium avium [4] it was over 500 µM; in test [5] it was 500 µM (≈ 187 µg/mL); in the test with Mycobacterium kansasii [6] it was 250 µM (≈ 93.6 µg/mL). Also, the MIC99 in the test on Mycobacterium avium [7] is over 500 µM.
For `O=c1[nH]c(N2CCOCC2)nc2c1ncn2Cc1ccc2ccccc2c1`, the MIC99 (in the test on Mycobacterium kansasii [1]; in test [2]; in the test on Mycobacterium kansasii [3]; in the test on Mycobacterium avium [4]; in test [5]; in the test with Mycobacterium kansasii [6]) was over 250 µM in each case. In addition, in the test with Mycobacterium avium [7], the MIC99 is over 250 µM.
Regarding `O=c1[nH]c(NC2CC2)nc2ncn(Cc3ccc4ccccc4c3)c12`, the MIC99 (in the test on Mycobacterium kansasii [1]; in test [2]; in the test on Mycobacterium kansasii [3]; in the test on Mycobacterium avium [4]; in test [5]; with Mycobacterium kansasii [6]) was over 500 µM in each case. Further, the MIC99 with Mycobacterium avium [7] is over 500 µM.
For the molecule `Clc1ncnc2ncn(Cc3ccc4ccccc4c3)c12`, the MIC99 was over 1000 µM in the test on Mycobacterium kansasii [1]; 125 µM (≈ 36.8 µg/mL) in test [2]; over 1000 µM with Mycobacterium kansasii [3]; over 1000 µM in the test on Mycobacterium avium [4]; 125 µM (≈ 36.8 µg/mL) in test [5]; 1000 µM (≈ 295 µg/mL) with Mycobacterium kansasii [6]. In the test with Mycobacterium avium [7], the MIC99 is over 1000 µM.
On to `c1ccc2cc(Cn3cnc4nc(N5CCOCC5)nc(N5CCOCC5)c43)ccc2c1`, for which the MIC99 in the test with Mycobacterium kansasii [1] was found to be 250 µM (≈ 108 µg/mL); in test [2], 125 µM (≈ 53.8 µg/mL); with Mycobacterium kansasii [3], 125 µM (≈ 53.8 µg/mL); in the test with Mycobacterium avium [4] it was 500 µM (≈ 215 µg/mL); in test [5], 125 µM (≈ 53.8 µg/mL); in the test with Mycobacterium kansasii [6] it was 125 µM (≈ 53.8 µg/mL). The MIC99 in the test on Mycobacterium avium [7] is 250 µM (≈ 108 µg/mL).
For `O=c1[nH]c(N2CCOCC2)nc2ccn(Cc3ccc4ccccc4c3)c12`, the MIC99 (in the test on Mycobacterium kansasii [1]; in test [2]; in the test with Mycobacterium kansasii [3]; with Mycobacterium avium [4]; in test [5]; with Mycobacterium kansasii [6]) was over 500 µM each time. Moreover, in the test on Mycobacterium avium [7], the MIC99 is over 500 µM.
`O=c1[nH]c(N2CC3(COC3)C2)nc2ncn(Cc3ccc4ccccc4c3)c12`: the MIC99 (with Mycobacterium kansasii [1]; in test [2]; in the test on Mycobacterium kansasii [3]; with Mycobacterium avium [4]; in test [5]; in the test on Mycobacterium kansasii [6]) was over 500 µM each time. Also, the MIC99 in the test on Mycobacterium avium [7] is over 500 µM.
